In ChEMBL document CHEMBL4513216, “Probing the Open Global Health Chemical Diversity Library for Multistage-Active Starting Points for Next-Generation Antimalarials” (ACS Infect Dis, 2020) one finds cytotoxicity data, which are given here for 38 compounds.

A short description of this series: Toxicity liver stage against HepG2, at 10uM. Format: cell-based. Further details: test concentration 10 uM, cell line HepG2-A16-CD81EGFP. The conditions noted are these: human, HepG2-A16-CD81EGFP cells; read-out: INHIBITION
In a few lines: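 Uninfected HepG2-A16-CD81EGFP cells, 3 × 10^3 per well, 1536-well, plated on prespotted compound at 10 μM final, parasite-free screening media added to match infected plates; puromycin 10 μM positive, DMSO 0.5% negative; run in parallel with 48 h PbLuc assay at 37 °C, 5% CO2; viability by CellTiter-Glo luminescence, normalized to controls.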
Consider `CN(C)c1ccc(-c2nnc([C@H]3CCN(C4CCCCC4)C3)o2)cc1`, for which the cytotoxicity at 10 µM was found to be 0.174%.

Regarding `CNC(=O)C(C)(C)N1CCC[C@H]1C(=O)NC(C)(C)C`, the cytotoxicity at 10 µM is -2.63%.

For `COc1ccc(-c2noc([C@@H]3C[C@H](NC(=O)NC(C)C)CN3C)n2)cc1`, the cytotoxicity at 10 µM is -1.47%.

`CS(=O)(=O)c1ccc(CN2C[C@@H]3OCC(=O)N(CC(N)=O)[C@@H]3C2)cc1`: the cytotoxicity at 10 µM stood at 2.67%.

Regarding `CCOC(=O)[C@@H]1[C@@H](c2ccccc2)CN2CCN(C(=O)C3CC3)C[C@H]12`, the cytotoxicity at 10 µM is -0.973%.

As to `COCCN1C[C@@H]2CN(C(=O)CC3CC3)C[C@@H]2C1=O`, the cytotoxicity at 10 µM is 7.8%.

On to `C[C@@H]1C[C@H]2CN(C(=O)C3=CCCC3)C[C@H]2O1`, for which the cytotoxicity at 10 µM was found to be 0.199%.

As for `O=C(NCCc1ccccn1)[C@@]12CCO[C@@H]1CCN(CC1CC1)C2`, the cytotoxicity at 10 µM came out at 5.79%.

`CC(C)c1cc(C(=O)NCCc2nc(-c3cccnc3)n[nH]2)[nH]n1`: the cytotoxicity at 10 µM is 8.02%.

Take `COCC(=O)N1C[C@@H](O)[C@H](N2CCN(c3ccccc3)CC2)C1`: the cytotoxicity at 10 µM was 2.7%.

On to `CN(C)C(=O)c1cn[nH]c1C1(C)CCN(c2ncccn2)CC1`, for which the cytotoxicity at 10 µM was 5.88%.

On to `CCCn1nccc1-c1cc(C2CCN(C(C)=O)CC2)ccn1`, for which the cytotoxicity at 10 µM is -1.68%.

With `CC(=O)NC(=O)C1(CCCc2ccncc2)CCN1` (stereo not drawn), the cytotoxicity at 10 µM is -24.5%.

`O=C(NC(Cc1ccsc1)c1nccs1)C1CC1` (stereo not drawn): the cytotoxicity at 10 µM was -28.3%.

As for `CCn1nc2c(cc1=O)CN(CC1CCCCO1)CC2` (stereo not drawn), the cytotoxicity at 10 µM is -2.94%.

Regarding `Cc1cc(C)n(CC(C)NC(=O)C(C)(C)c2ccccc2F)n1` (stereo not drawn), the cytotoxicity at 10 µM was -2.58%.

As to `CCc1noc(C)c1C(=O)NCCCC(CC)(CC)C1OCCO1`, the cytotoxicity at 10 µM was -10.1%.

On to `NC(=O)CC1CCN(c2cncc(OCc3ccccc3)n2)CC1`, for which the cytotoxicity at 10 µM was determined as 8.84%.

Take `CN(C)c1nc(CNC(=O)Nc2cccc([S+](C)[O-])c2)cs1` (stereo not drawn): the cytotoxicity at 10 µM is -5.27%.

`O=S(=O)(NC1CCN(CC(F)(F)F)C1)c1cc(F)cc(F)c1` (stereo not drawn): the cytotoxicity at 10 µM is -5.18%.

As to `CC(C(=O)N1CCN(CCOc2ccccc2)CC1)n1cncn1` (stereo not drawn), the cytotoxicity at 10 µM was -4.88%.

As to `Cc1n[nH]c(C)c1CNC(=O)NC1CCCCC1`, the cytotoxicity at 10 µM was 1.91%.

Turning to `Cc1cn2c(CN(C)C(=O)c3cnc(N)c(Cl)c3)c(C)nc2s1`, the cytotoxicity at 10 µM was -8.46%.

Regarding `Cc1cccc(C(=O)NCc2ccc(OCCN(C)C)cc2)c1C`, the cytotoxicity at 10 µM turned out to be 1.52%.

In the case of `Cc1cc(C(=O)Nc2cnn(CC(=O)NC3CCCC3)c2)c(C)s1`, the cytotoxicity at 10 µM turned out to be 3.07%.

As to `O=C(C1CC=CC1)N1Cc2nccn2CC(CN2CCCC2)C1` (stereo not drawn), the cytotoxicity at 10 µM was -86.5%.

Consider `Cc1cccc(C(=O)N2CCc3c(COCC4CC4)cncc3C2)n1`, for which the cytotoxicity at 10 µM is -80.1%.

For `CCO[C@@H]1CCN(C(=O)N(C)C)[C@@H]1Cc1cnn(C)c1`, the cytotoxicity at 10 µM was -73.4%.

Turning to `CN[C@@H](CO)C(=O)NCc1cc2n(n1)CCCN(C1CCCCC1)C2`, the cytotoxicity at 10 µM is -3.14%.

With `Cc1nc(C2CCN(C(=O)c3cccnc3)CC2)c2sccn12`, the cytotoxicity at 10 µM is -5.35%.

Regarding `CCn1ccnc1CN1CCN(CC(O)CN2CCOCC2)CC1` (stereo not drawn), the cytotoxicity at 10 µM is -7.83%.

Take `CCC1c2ccsc2CCN1C(=O)NCCNc1ncccn1` (stereo not drawn): the cytotoxicity at 10 µM was -13.6%.

Turning to `CN(CC1COc2ccccc2O1)C(=O)NCCCn1ccnc1` (stereo not drawn), the cytotoxicity at 10 µM was -5.54%.

Consider `O=C(NCc1ccco1)[C@@H]1CC[C@@H]2[C@@H](CCN2CC2CC2)O1`, for which the cytotoxicity at 10 µM was -4.48%.

As to `CC(=O)N1[C@H](CN(C)C)C[C@@H]2CN(C(=O)c3occc3C)CC[C@@H]21`, the cytotoxicity at 10 µM turned out to be 0.847%.

`CCN1CCC2(C=C(C(=O)NC3CC3)c3ccccc32)CC1`: the cytotoxicity at 10 µM stood at 6.2%.

Regarding `O=C1CO[C@@H]2CN(Cc3cccnc3)C[C@H]2N1Cc1ccncc1`, the cytotoxicity at 10 µM is -77.6%.

For the compound `COc1cc(O)cc2c1C(=O)CC(c1ccc(O)cc1)O2` (stereo not drawn), the cytotoxicity at 10 µM was -3.07%.
